# Experimental data from different studies.
# Compare with care: the assays were run in different laboratories.
# Sample: Caco-2
Structure (SMILES),tested at,time,pH,Papp A→B [×10⁻⁶ cm/s]
CC(C)NCC(O)COc1cccc2ccccc12 (stereo not shown),5 µM,1 h,,19.3
C[C@H]1O[C@@H](O[C@H]2[C@@H](O)C[C@H](O[C@H]3[C@@H](O)C[C@H](O[C@H]4CC[C@@]5(C)[C@H](CC[C@@H]6[C@@H]5C[C@@H](O)[C@]5(C)[C@@H](C7=CC(=O)OC7)CC[C@]65O)C4)O[C@@H]3C)O[C@@H]2C)C[C@H](O)[C@@H]1O,,,,0.0218
C=CC(=O)Nc1cc(Nc2nccc(-c3cn(C)c4ccccc34)n2)c(OC)cc1N(C)CCN(C)C,,,pH 7.4,8.64
Cc1ncsc1-c1ccc(CNC(=O)[C@@H]2C[C@@H](O)CN2C(=O)[C@@H](NC(=O)C2(F)CC2)C(C)(C)C)c(OCCOc2ccc(CN3CCN(c4cc(-c5ccccc5O)nnc4N)CC3)cc2)c1,,2 h,pH 7.2,2.2
COc1cccc2c(-c3ccccc3)cc(-c3ccc(-c4ccc(C(=O)O)cc4)[nH]3)nc12,,,,2.42
CCC(=O)N[C@H]1Cc2cccc(C(=O)OCOC(=O)C(CC)CC)c2OB1O,5 µM,2 h,pH 7.4,8.25
Nc1cc(N2CCCCC2)nc(N)[n+]1[O-],10 µM,2 h,pH 7.4,4.18
O=C1C[C@@H](c2ccc(O[C@@H]3O[C@H](CO)[C@@H](O)[C@H](O)[C@H]3O)cc2)Oc2cc(O)ccc21,,2 h,,> 1
CC(C)NCC(O)COc1cccc2ccccc12 (stereo not shown),,,,46.5
COCCc1ccc(OCC(O)CNC(C)C)cc1 (stereo not shown),,,pH 7.4,73.6
O=C(O)CCc1ccc(Oc2ccc(-c3noc(-c4ccc(O)cc4)n3)cc2)cc1,,2 h,pH 7.4,18
COc1cc(F)ccc1-c1ncnc(Nc2cccc(C[S@](C)(=N)=O)c2)n1,2 µM,2 h,pH 7.2,3.5
C[C@H]1O[C@@H](O[C@H]2[C@@H](O)C[C@H](O[C@H]3[C@@H](O)C[C@H](O[C@H]4CC[C@@]5(C)[C@H](CC[C@@H]6[C@@H]5C[C@@H](O)[C@]5(C)[C@@H](C7=CC(=O)OC7)CC[C@]65O)C4)O[C@@H]3C)O[C@@H]2C)C[C@H](O)[C@@H]1O,10 µM,2 h,pH 7.4,0.11
Cn1c(=O)c2c(nc(S)n2C)n(C)c1=O,10 µM,2 h,,0.9
COCCc1ccc(OCC(O)CNC(C)C)cc1 (stereo not shown),,,,16.6
O=C(C1CCCCC1)N1CC(=O)N2CCc3ccccc3C2C1 (stereo not shown),,,,38.4
